According to ChEMBL document CHEMBL1122743, “Structure-activity relationship study of the inhibition of adrenal cortical 11 beta-hydroxylase by new metyrapone analogues” (J Med Chem, 1984):

Molecular target: T1, Cytochrome P450 11B1, mitochondrial (Bos taurus, UniProt P15150)
T1 sequence (P15150 whole entry): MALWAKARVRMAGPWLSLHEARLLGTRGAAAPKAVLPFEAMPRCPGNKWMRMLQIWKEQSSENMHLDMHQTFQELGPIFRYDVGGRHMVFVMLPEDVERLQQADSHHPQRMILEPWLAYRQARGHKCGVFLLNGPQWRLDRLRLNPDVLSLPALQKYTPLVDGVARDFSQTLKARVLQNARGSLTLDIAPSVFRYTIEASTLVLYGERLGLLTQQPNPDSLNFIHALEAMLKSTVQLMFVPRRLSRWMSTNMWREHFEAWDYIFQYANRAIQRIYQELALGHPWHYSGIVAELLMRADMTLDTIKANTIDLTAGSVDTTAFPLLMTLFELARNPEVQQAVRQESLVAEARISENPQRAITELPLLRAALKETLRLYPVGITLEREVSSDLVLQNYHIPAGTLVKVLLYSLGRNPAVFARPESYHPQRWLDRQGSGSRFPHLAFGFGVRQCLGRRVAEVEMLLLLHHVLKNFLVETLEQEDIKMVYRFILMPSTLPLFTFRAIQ
Assay: Evaluated for inhibition of bovine adrenal cortical mitochondrial 11 beta-hydroxylase
Format: functional
How it was run: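 Crude lyophilized, defatted adrenal cortical mitochondria (300 µg) plus 15.0 µM purified adrenodoxin, in 0.50 mL of 50 mM potassium phosphate pH 7.40. Additions: 200 µM DOC with [3H]DOC tracer, 16 mM MgCl2, 4.6% propylene glycol, inhibitor (final 1% ethanol). Preincubated 5 min at 37 °C, then started with 1.5 mM NADPH. Products extracted into CH2Cl2, separated by TLC, counted by scintillation. Percent inhibition versus 1% ethanol controls; duplicates.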

IC50 [µM] | SMILES
2.64 | CC(C)(Cc1cccnc1)c1cccnc1
> 1000 | CC(C)(c1cccnc1)C(N)c1cccnc1 (stereo not given)
5.36 | CC(C)(c1cccnc1)C(I)c1cccnc1 (stereo not given)
4.78 | CC(C)(C(=NO)c1cccnc1)c1cccnc1
7.05 | CC(C)(c1cccnc1)C(O)c1cccnc1 (stereo not given) [METYRAPOL]
7.83 | CC(C)(C(=O)c1cccnc1)c1cccnc1 [METYRAPONE]

The remaining lines, values behind:

SMILES | IC50 [µM]
CC(C)(C(=O)c1ccccc1)c1cccnc1 | 3.3
CC(C)(c1cccnc1)C(Cl)c1cccnc1 (stereo not given) | 7.25
CC(C)(Cc1ccccc1)c1cccnc1 | 0.66
CC(C(=O)c1ccccc1)c1cccnc1 (stereo not given) | 7.72
CC(C)(c1cccnc1)C(O)c1ccccc1 (stereo not given) | 1.53
COC(c1cccnc1)C(C)(C)c1cccnc1 (stereo not given) | 7.3
CC(C)(c1cccnc1)C(Cl)c1ccccc1 (stereo not given) | 1.63
O=C(Cc1cccnc1)c1ccccc1 | 158
CC(=O)NC(c1cccnc1)C(C)(C)c1cccnc1 (stereo not given) | 87.5
